Measurements as given in ChEMBL document CHEMBL2069210, “D-ring modified novel isosteviol derivatives: design, synthesis and cytotoxic activity evaluation” (Bioorg Med Chem Lett, 2012).
pIC50: −log10 of the molar value.

Key:
Assay type in all cases: functional, cell-based
[1] = Antiproliferative activity against human ECA109 cells after 72 hrs by MTT assay; conditions: ECa-109, 72 h
Procedure, shortened: (§1)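 Seeded at 5 × 10^3 cells/well and left 24 h. Medium then replaced with fresh medium holding compound over a range of concentrations, and cells incubated a further 72 h. 0.5 mg/mL MTT in PBS added for 4 h, formazan dissolved in DMSO, absorbance read at 562 nm. IC50 derived from percent inhibition across concentrations.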

HCT-116 = assay: Antiproliferative activity against human HCT116 cells after 72 hrs by MTT assay; conditions: HCT-116, 72 h; procedure, shortened: as §1
PC-3 = assay: Antiproliferative activity against human PC3 cells after 72 hrs by MTT assay; conditions: PC-3, 72 h; procedure, shortened: as §1
[2] = Antiproliferative activity against human EC9706 cells after 72 hrs by MTT assay; conditions: EC9706, 72 h; procedure, shortened: as §1

Row | SMILES | pIC50 [1] | pIC50 (HCT-116) | pIC50 (PC-3) | pIC50 [2]
1 | CCOC(=O)[C@]1(C)CCC[C@@]2(C)[C@@H]3CC[C@@]4(C)C[C@]3(CC[C@@H]21)C(=O)C4=O | < 4.00 | < 4.00 | < 4.00 | < 4.00
2 | CCOC(=O)[C@]1(C)CCC[C@@]2(C)[C@@H]3CC[C@@]4(C)C[C@]3(CC[C@@H]21)C(=O)[C@H]4O | < 4.00 | < 4.00 | < 4.00 | < 4.00
3 | CCOC(=O)[C@]1(C)CCC[C@@]2(C)[C@@H]3CC[C@@]4(C)C[C@]3(CC[C@@H]21)[C@@H](O)[C@H]4O | 4.04 | < 4.00 | 4.06 | 4.28
4 | CCOC(=O)[C@]1(C)CCC[C@@]2(C)[C@@H]3CC[C@@]4(C)C[C@]3(CC[C@@H]21)C(=O)/C4=N\O | < 4.00 | < 4.00 | < 4.00 | < 4.00
5 | C[C@]12CC[C@H]3[C@]4(C)CCC[C@@](C)(CO)[C@H]4CC[C@@]3(C1)[C@@H](O)/C2=N\O | < 4.00 | < 4.00 | < 4.00 | < 4.00
6 | CCOC(=O)[C@]1(C)CCC[C@@]2(C)[C@@H]3CC[C@@]4(C)C[C@]3(CC[C@@H]21)[C@@H](O)/C4=N\O | < 4.00 | < 4.00 | < 4.00 | < 4.00
7 | CCOC(=O)[C@]1(C)CCC[C@@]2(C)[C@@H]3CC[C@@]4(C)C[C@]3(CC[C@@H]21)[C@H](C=O)[C@H]4O | 4.58 | < 4.00 | < 4.00 | 4.61
8 | CCOC(=O)[C@]1(C)CCC[C@@]2(C)[C@@H]3CC[C@@]4(C)C[C@]3(CC[C@@H]21)[C@H](/C=N/O)[C@H]4O | 4.75 | < 4.00 | < 4.00 | 4.25
9 | CCOC(=O)[C@]1(C)CCC[C@@]2(C)[C@@H]3CC[C@@]4(C)C[C@]3(CC[C@@H]21)C(=O)[C@H]4N | < 4.00 | < 4.00 | < 4.00 | 4.01
10 | CCOC(=O)[C@]1(C)CCC[C@@]2(C)[C@@H]3CC[C@@]4(C)C[C@]3(CC[C@@H]21)[C@@H](O)[C@H]4N | 4.38 | 4.70 | 4.60 | 4.71
11 | CCOC(=O)[C@]1(C)CCC[C@@]2(C)[C@@H]3CC[C@@]4(C)C[C@]3(CC[C@@H]21)C(=O)[C@H]4NC(=O)[C@@H]1CCCN1 | < 4.00 | < 4.00 | < 4.00 | < 4.00
12 | CCOC(=O)[C@]1(C)CCC[C@@]2(C)[C@@H]3CC[C@@]4(C)C[C@]3(CC[C@@H]21)[C@@H](O)[C@H]4NC(=O)[C@@H]1CCCN1 | 4.16 | < 4.00 | < 4.00 | 4.22
13 | CCOC(=O)[C@]1(C)CCC[C@@]2(C)[C@@H]3CC[C@@]4(C)C[C@]3(CC[C@@H]21)C(=O)[C@H]4NC(=S)Nc1ccccc1 | < 4.00 | < 4.00 | < 4.00 | < 4.00
14 | CCOC(=O)[C@]1(C)CCC[C@@]2(C)[C@@H]3CC[C@@]4(C)C[C@]3(CC[C@@H]21)C(=O)[C@H]4NC(=S)Nc1cccc2ccccc12 | < 4.00 | < 4.00 | < 4.00 | < 4.00
15 | CCOC(=O)[C@]1(C)CCC[C@@]2(C)[C@@H]3CC[C@@]4(C)C[C@]3(CC[C@@H]21)C(=O)[C@H]4NC(=S)Nc1cc(C(F)(F)F)cc(C(F)(F)F)c1 | < 4.00 | < 4.00 | < 4.00 | < 4.00
16 | CCOC(=O)[C@]1(C)CCC[C@@]2(C)[C@@H]3CC[C@@]4(C)C[C@]3(CC[C@@H]21)[C@@H](O)[C@H]4NC(=S)Nc1ccccc1 | 4.14 | < 4.00 | < 4.00 | < 4.00
17 | CCOC(=O)[C@]1(C)CCC[C@@]2(C)[C@@H]3CC[C@@]4(C)C[C@]3(CC[C@@H]21)[C@@H](O)[C@H]4NC(=S)Nc1cccc2ccccc12 | 4.04 | < 4.00 | < 4.00 | < 4.00

Row | SMILES | pIC50 [1] | pIC50 (HCT-116) | pIC50 (PC-3) | pIC50 [2]
18 | CCOC(=O)[C@]1(C)CCC[C@@]2(C)[C@@H]3CC[C@@]4(C)C[C@]3(CC[C@@H]21)[C@@H](O)[C@H]4NC(=S)Nc1cc(C(F)(F)F)cc(C(F)(F)F)c1 | 4.34 | 4.84 | 4.69 | 4.62
19 | CCOC(=O)[C@]1(C)CCC[C@@]2(C)[C@@H]3CC[C@]4(C)C=C(C=O)[C@@]3(CC[C@@H]21)C4 | < 4.00 | < 4.00 | 4.39 | < 4.00
20 | CCOC(=O)[C@]1(C)CCC[C@@]2(C)[C@@H]3CC[C@@]4(C)C[C@]3(CC[C@@H]21)[C@H](C=O)[C@H]4N1CCCC1 | 4.52 | < 4.00 | < 4.00 | < 4.00
21 | CCOC(=O)[C@]1(C)CCC[C@@]2(C)[C@@H]3CC[C@@]4(C)C[C@]3(CC[C@@H]21)[C@@H](CN)[C@@H]4O | 5.30 | 4.91 | 4.82 | 5.40
22 | CCOC(=O)[C@]1(C)CCC[C@@]2(C)[C@@H]3CC[C@@]4(C)C[C@]3(CC[C@@H]21)[C@H](CNC(C)=O)[C@H]4OC(C)=O | < 4.00 | < 4.00 | < 4.00 | < 4.00
23 | CCOC(=O)[C@]1(C)CCC[C@@]2(C)[C@@H]3CC[C@@]4(C)C[C@]3(CC[C@@H]21)[C@H](CNC(C)=O)[C@H]4O | 4.88 | < 4.00 | < 4.00 | 4.67
24 | CCOC(=O)[C@]1(C)CCC[C@@]2(C)[C@@H]3CC[C@@]4(C)C[C@]3(CC[C@@H]21)C(Br)C4=O (some centres not stated) | < 4.00 | < 4.00 | < 4.00 | < 4.00
25 | CCOC(=O)[C@]1(C)CCC[C@@]2(C)[C@@H]3CC[C@@]4(C)C[C@]3(CC[C@@H]21)C(=O)OC4=O | < 4.00 | < 4.00 | < 4.00 | < 4.00
26 | CCOC(=O)[C@]1(C)CCC[C@@]2(C)[C@@H]3CC[C@](C)(C(=O)O)C[C@@]3(C(=O)O)CC[C@@H]21 | < 4.00 | < 4.00 | < 4.00 | < 4.00
27 | CCOC(=O)[C@]1(C)CCC[C@@]2(C)[C@@H]3CC[C@](C)(C(N)=O)C[C@@]3(C(=O)O)CC[C@@H]21 | < 4.00 | < 4.00 | < 4.00 | < 4.00
28 | CCOC(=O)[C@]1(C)CCC[C@@]2(C)[C@@H]3CC[C@](C)(C#N)C[C@@]3(C(=O)O)CC[C@@H]21 | < 4.00 | < 4.00 | < 4.00 | < 4.00
29 | CCOC(=O)[C@]1(C)CCC[C@@]2(C)[C@@H]3CC[C@](C)(C#N)C[C@@]3(C=O)CC[C@@H]21 | < 4.00 | < 4.00 | < 4.00 | < 4.00
30 | CCOC(=O)[C@]1(C)CCC[C@@]2(C)[C@@H]3CC[C@@]4(C)C[C@]3(CC[C@@H]21)CC4=O | < 4.00 | < 4.00 | < 4.00 | < 4.00
31 | CCOC(=O)[C@]1(C)CCC[C@@]2(C)[C@@H]3CC[C@@]4(C)C[C@]3(CC[C@@H]21)[C@H](CO)[C@H]4O | 4.36 | < 4.00 | < 4.00 | 4.04
32 | CCOC(=O)[C@]1(C)CCC[C@@]2(C)[C@@H]3CC[C@@]4(C)C[C@]3(CC[C@@H]21)C[C@H]4O | < 4.00 | < 4.00 | < 4.00 | < 4.00
33 | C[C@@]12CC[C@@H]3[C@@](CC[C@H]4[C@@]3(C)CCC[C@@]4(C)C(=O)O)(CC1=O)C2 [ISOSTEVIOL] | < 4.00 | < 4.00 | < 4.00 | < 4.00
